Assay outcomes from PubChem.
The list is not random: actives were taken first. Their share in the collection is about 2.1%.
Statin myotox sup: protects C2C12 myotubes from simvastatin toxicity; ATP luminescence, 48 h; scaled: DMSO 0, geranylgeraniol control 100; 0.78% of 330,000 active; rescue of ATP level, % at 7.49 µM;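 active means mean ATP rescue above about 67%, or every replicate alone reaching that limit, limit read from the data, passing the limit was not always enough; inconclusive means no clear call, values can overlap the other calls; inactive means mean under the limit and some replicate under it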;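 further: myotubes were challenged with 10 µM simvastatin during compound exposure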
DENV2 CPE: protects cells from dengue virus 2 cytopathic effect; CPE inhibition, % at 9.99 µM; 1.7% of 350,000 active; AID 651640; DENV2-infected cells, cytopathic effect rescue, plate reader; in the data active means CPE inhibition above about 20%, passing the limit was not always enough; inconclusive means no clear call, values can overlap the other calls; tested in BHK-21 cells
Xi reactivation: activators of X-chromosome reactivation in mouse fibroblasts. XiGFP mouse fibroblasts, % GFP-positive cells imaging, 3 d; cells co-treated with 5-aza-dC sensitizer; scaled so ellipticine positive control = 100%. activation, % at 7.58 µM. 0.055% of 360,000 active. AID 743238;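 active means mean normalized replicate activation at least 10% and every replicate at or above 10%; inconclusive means only one of the two criteria met; inactive means mean below 10% and not all replicates reach 10%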
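Assay system – SV40-immortalized XiGFP fibroblast cells, line 68-5-11 · Buffer or medium – DMEM supplemented with 5-aza-dC as sensitizing agent · Dosing – one concentration, pinned · Benchmarks – positive control ellipticine, 6 µM final · Times – 3 days compound exposure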
Cneo AK release: Cryptococcus neoformans lysis via adenylate kinase release; 0.2% of 360,000 active; AID 651654; lysis activity, % at 15 µM; C. neoformans lysis, adenylate kinase release luminescence, 4 h; normalised: neutral wells 0, clomiphene wells 100;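 active means mean lysis activity across replicates of at least 80%, whatever share of replicates individually reach that level; inactive means mean lysis activity below 80%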
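Assay system: Cryptococcus neoformans yeast cells / Dosing: single-point compound dose / Timing: 4 h at 37 °C static, read 1 h later / Measured by: luminescence of released adenylate kinase using an AK detection reagent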
Large screens that a line does not name were inactive.

C[C@H]1CN([C@@H](C)CO)C(=O)Cc2cc(NS(=O)(=O)c3ccc(Cl)cc3)ccc2O[C@H]1CN(C)CC1CCCCC1	none (no result: Xi reactivation)
C[C@@H]1CN([C@@H](C)CO)C(=O)c2cc(NC(=O)CCC(F)(F)F)ccc2O[C@@H]1CN(C)CC1CCCCC1	DENV2 CPE 22
O=C(CCNS(=O)(=O)c1ccc(Br)cc1)NCc1ccc2c(c1)OCO2	Statin myotox sup 152 (no result: DENV2 CPE, Xi reactivation)
C/C=C/c1ccc([C@@H]2[C@H](CO)N(C(=O)CC3CC3)C23CN(S(C)(=O)=O)C3)cc1	none (no result: Statin myotox sup, Cneo AK release)
COc1ccc2c3c([nH]c2c1)[C@@H](CO)N(C(=O)CN(C)C)CC31CN(CC2CCCC2)C1	DENV2 CPE 28 (no result: Statin myotox sup, Cneo AK release)
C[C@H]1CN([C@@H](C)CO)C(=O)c2cc(NC(=O)CCC(F)(F)F)ccc2O[C@@H]1CN(C)S(C)(=O)=O	DENV2 CPE 21
CN(CC(=O)Nc1ccc(N2CCOCC2)cc1)CC(=O)Nc1ccccc1C#N	Statin myotox sup 95 (no result: DENV2 CPE)
COc1ccc(NC(=O)Nc2ccc3c(c2)CC(=O)N([C@H](C)CO)C[C@@H](C)[C@@H](CN(C)S(=O)(=O)c2ccccc2)O3)cc1	DENV2 CPE inconclusive (no result: Cneo AK release)
CCC(=O)N1[C@H](CO)[C@@H](c2ccc(-c3ccccc3)cc2)[C@H]1CNC(=O)COC	DENV2 CPE inconclusive
CO[C@@H]1CN(C)C(=O)c2ccc(NC(=O)c3cc(C)on3)cc2OC[C@@H](C)N(C(=O)C2CC2)C[C@H]1C	none
COc1ccc(NC(=O)Nc2cccc3c2O[C@@H](CN(C)C(=O)NC(C)C)[C@@H](C)CN([C@@H](C)CO)C3=O)cc1	DENV2 CPE 38.5
O=C(C[C@@H]1C=C[C@@H](NC(=O)Nc2ccc3c(c2)OCO3)[C@@H](CO)O1)NCc1ccc(Cl)cc1	none
CSCCC(NC(=O)c1ccco1)C(=O)NCC1CCCO1 (stereo unspecified)	DENV2 CPE 67
C[C@H](CO)N1C[C@H](C)[C@H](CN(C)Cc2ccc(C(F)(F)F)cc2)Oc2ccc(NS(=O)(=O)c3cn(C)cn3)cc2CC1=O	none
COCC#Cc1ccc2c(c1)O[C@@H](CN(C)Cc1ccncc1)[C@H](C)CN([C@H](C)CO)S2(=O)=O	DENV2 CPE 20
COc1cccc([C@@H]2CC=C(C(=O)O)[C@H](c3ccccc3F)N2S(=O)(=O)c2ccc(C)cc2)c1	DENV2 CPE 21
C[C@@H]1CN([C@@H](C)CO)C(=O)c2cc(/C=C/c3ccccc3)cnc2O[C@H]1CN(C)C(=O)CN(C)C	none
CN(C)CC#Cc1ccc([C@H]2[C@@H](CO)N3CCCCN(S(=O)(=O)c4ccccc4)C[C@@H]23)cc1	DENV2 CPE 44
Cc1noc(C)c1S(=O)(=O)Nc1ccc2c(c1)CC(=O)N([C@H](C)CO)C[C@H](C)[C@@H](CN(C)S(=O)(=O)c1c(C)noc1C)O2	none
COc1ccc(S(=O)(=O)Nc2ccc3c(c2)C(=O)N([C@@H](C)CO)C[C@@H](C)[C@@H](CN(C)Cc2ccncc2)OCCCC[C@H](C)O3)cc1	DENV2 CPE 36.5 (no result: Statin myotox sup)
CCN1[C@@H]2c3ccc(-c4cccc(C(=O)N(C)C)c4)c(=O)n3C[C@@H]2[C@@H](CO)[C@@H]1C(=O)OC	none
Cc1ccc(S(=O)(=O)Nc2ccc3c(c2)C(=O)N([C@@H](C)CO)C[C@H](C)[C@H](CN(C)S(=O)(=O)c2ccc(F)cc2)O3)cc1	none (no result: Cneo AK release)
C[C@@H]1CN([C@H](C)CO)S(=O)(=O)c2ccc(C#C[C@@H](C)O)cc2O[C@@H]1CN(C)C(=O)c1ccccc1	none
Cc1ccc(Cl)cc1NS(=O)(=O)c1c(C)[nH]c(=O)[nH]c1=O	none (no result: DENV2 CPE, Xi reactivation)
COc1ccc(CN(C)C[C@H]2OCCCC[C@H](C)Oc3ccc(NS(=O)(=O)c4ccc(Cl)cc4)cc3C(=O)N([C@@H](C)CO)C[C@@H]2C)cc1	DENV2 CPE 30 (no result: Statin myotox sup)
COc1ccc(NC(=O)N(C)C[C@@H]2OCCCC[C@H](C)Oc3ccc(NC(=O)Nc4ccc5c(c4)OCO5)cc3C(=O)N([C@H](C)CO)C[C@@H]2C)cc1	Cneo AK release 92.2
COc1ccc(NC(=O)N2CC(=O)N3[C@@H](CO)[C@H](c4ccc(C#CCC5CCCC5)cc4)[C@@H]3C2)cc1	DENV2 CPE 23 (no result: Statin myotox sup, Cneo AK release)
Cc1noc(C)c1NC(=O)N(C)C[C@H]1Oc2ncc(C#CC(C)C)cc2C(=O)N([C@@H](C)CO)C[C@H]1C	DENV2 CPE 53
C[C@@H]1CCCCO[C@H](CN(C)C(=O)Nc2ccc(F)cc2)[C@H](C)CN([C@@H](C)CO)C(=O)c2cc(NC(=O)c3ccncc3)ccc2O1	none (no result: Statin myotox sup)
CCOC(=O)Cc1csc(N/N=C/c2cccc([N+](=O)[O-])c2)n1	DENV2 CPE 29
CNC(=O)C[C@H]1CC[C@@H]2[C@H](COC[C@@H](O)CN2C(=O)Nc2cccc(OC)c2)O1	none
Cc1cccc(-c2ccc([C@H]3[C@@H](CO)N4CCCCN(S(=O)(=O)c5cccc(C)c5)C[C@H]34)cc2)c1	DENV2 CPE 55 (no result: Statin myotox sup)
C[C@H](O)C#Cc1cnc2c(c1)C(=O)N([C@H](C)CO)C[C@@H](C)[C@H](CN(C)Cc1cccc(C(=O)O)c1)O2	none
C[C@H]1CN([C@@H](C)CO)S(=O)(=O)c2ccc(-c3cncnc3)cc2O[C@H]1CN(C)Cc1cccnc1	none
